{"source": "ChEMBL document CHEMBL4425094", "about": "“Novel Benzo[a]quinolizidine Analogs Induce Cancer Cell Death through Paraptosis and Apoptosis” (J Med Chem, 2016)", "key": {"PC-3 [1]": {"test_system": "PC-3", "assay": "Induction of vacuolization in human PC3 cells in presence of CHX after 24 hrs by phase-contrast microscopic analysis", "type": "functional, cell-based", "method_in_brief": "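PC3 cells pretreated with 10 μM actinomycin D or 5 μM cycloheximide, then treated with agent for 24 h. Vacuolization imaged by phase-contrast microscopy; viability by MTT.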"}, "PC-3 [2]": {"test_system": "PC-3", "assay": "Induction of ER stress in human PC3 cells assessed as formation of vacuoles after 8 to 24 hrs […]", "type": "functional, cell-based"}, "[3]": {"molecular_target": "T1, Eukaryotic translation initiation factor 2-alpha kinase 3 (Homo sapiens) (UniProt Q9NZJ5)", "T1 sequence (whole entry)": "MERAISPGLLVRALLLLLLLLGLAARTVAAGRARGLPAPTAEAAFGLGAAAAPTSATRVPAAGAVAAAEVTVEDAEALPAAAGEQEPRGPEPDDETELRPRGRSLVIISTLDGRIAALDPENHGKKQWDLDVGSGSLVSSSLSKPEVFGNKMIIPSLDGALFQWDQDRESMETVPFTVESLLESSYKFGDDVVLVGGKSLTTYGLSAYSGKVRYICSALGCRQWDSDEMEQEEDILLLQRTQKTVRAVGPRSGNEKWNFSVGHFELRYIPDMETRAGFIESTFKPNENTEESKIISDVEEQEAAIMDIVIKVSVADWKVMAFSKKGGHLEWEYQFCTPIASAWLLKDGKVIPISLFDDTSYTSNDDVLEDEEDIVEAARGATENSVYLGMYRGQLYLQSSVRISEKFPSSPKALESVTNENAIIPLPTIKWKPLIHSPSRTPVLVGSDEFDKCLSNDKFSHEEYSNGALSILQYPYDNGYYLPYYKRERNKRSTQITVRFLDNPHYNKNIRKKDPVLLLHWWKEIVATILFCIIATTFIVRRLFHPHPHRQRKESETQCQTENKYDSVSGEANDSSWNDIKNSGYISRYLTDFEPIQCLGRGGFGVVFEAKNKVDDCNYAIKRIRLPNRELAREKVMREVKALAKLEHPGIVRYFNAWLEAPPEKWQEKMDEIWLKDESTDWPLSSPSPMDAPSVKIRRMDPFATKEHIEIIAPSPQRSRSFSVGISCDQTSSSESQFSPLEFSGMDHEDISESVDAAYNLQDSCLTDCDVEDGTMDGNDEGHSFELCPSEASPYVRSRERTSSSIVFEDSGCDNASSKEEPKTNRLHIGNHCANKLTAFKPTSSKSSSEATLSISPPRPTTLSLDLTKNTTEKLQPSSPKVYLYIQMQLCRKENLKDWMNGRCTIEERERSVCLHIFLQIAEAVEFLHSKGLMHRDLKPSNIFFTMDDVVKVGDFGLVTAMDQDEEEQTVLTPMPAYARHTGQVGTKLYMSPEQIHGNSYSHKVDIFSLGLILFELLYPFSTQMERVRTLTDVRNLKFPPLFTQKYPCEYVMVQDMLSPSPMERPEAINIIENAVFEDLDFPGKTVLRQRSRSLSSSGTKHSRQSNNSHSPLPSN", "assay": "Activation of PERK phosphorylation in human PC3 cells after 24 hrs by Western blot analysis", "type": "cell-based", "method_in_brief": "(§1)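 PC3 cells in RPMI 1640 with 10% FBS, treated with compound for timed intervals. DMSO vehicle control. Lysis in RIPA buffer, 40 μg protein per lane on SDS-PAGE, transfer to nitrocellulose. Primary antibodies overnight at 4 °C, HRP-secondary 45 min, ECL detection. GAPDH or β-actin used as loading control.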"}, "PC-3 [4]": {"test_system": "PC-3", "assay": "Induction of apoptosis in human PC3 cells assessed as necrotic cells at 0.5 uM after 24 hrs by Annexin V-FITC/propidium iodide based flow cytometric analysis (reference value: 1.1 %)", "type": "functional", "method_in_brief": "(§2)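 PC3 cells exposed to 0.5, 1 or 2 μM for 24 h, then stained with Annexin V-FITC and PI and analyzed by FACSCalibur flow cytometry. Populations assigned as necrotic (Annexin V−/PI+), late apoptotic (double positive), normal (Annexin V−/PI−) and early apoptotic (Annexin V+/PI−). DMSO vehicle control.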"}, "DU-145": {"test_system": "DU-145", "assay": "Cytotoxicity against human DU145 cells assessed as cell growth inhibition after 24 hrs by MTT assay", "type": "functional, cell-based", "details": "DU-145, 24 h", "method_in_brief": "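Cells seeded 24 h in RPMI 1640 + 10% FBS. RWPE-1 was kept in K-SFM with bovine pituitary extract and EGF. Cells then exposed to compounds for 24 h at 37 °C, 5% CO2, with DMSO vehicle and docetaxel as positive control. MTT added for 4 h, absorbance read at 570 nm. Triplicate runs, IC50 reported as mean of three experiments.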"}, "PC-3M": {"test_system": "PC-3M", "assay": "Antiproliferation activity against human PC3M-lluc-C6 cells xenografted in athymic Balb/c mouse assessed as decrease in cell viability at 15 mg/kg, ip administered every 2 days for 18 days by Ki-67 staining based microscopic analysis", "type": "functional, organism-based", "method_in_brief": "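Male BALB/c-nu mice, 6 weeks old, each given 5 × 10^6 PC3M-luc-C6 cells subcutaneously in the right anterior flank. At ~0.1 cm3 tumor, groups of n = 5 received 15 mg/kg i.p. every 2 days. Docetaxel 15 mg/kg was the positive control. Tumor tissue stained with H&E or anti-Ki67 (1:500) overnight at 4 °C, HRP/DAB, hematoxylin counterstain, examined by microscopy.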"}, "PC-3 [5]": {"test_system": "PC-3", "assay": "Induction of apoptosis in human PC3 cells assessed as viable cells at 0.5 uM after 24 hrs by Annexin V-FITC/propidium iodide based flow cytometric analysis (reference value: 95.4 %)", "type": "functional", "details": "PC-3, 24 h, read-out: Activity", "method_in_brief": "as §2"}, "PC-3 [6]": {"test_system": "PC-3", "assay": "Induction of apoptosis in human PC3 cells assessed as viable cells at 1 uM after 24 hrs by Annexin V-FITC/propidium iodide based flow cytometric analysis (reference value: 95.4 %)", "type": "functional", "details": "PC-3, 24 h, read-out: Activity", "method_in_brief": "as §2"}, "PC-3 [7]": {"test_system": "PC-3", "assay": "Induction of autophagy in human PC3 cells assessed as vacuole formation at 1 uM after 24 hrs in presence of PI3K inhibitor 3-MA by phase-contrast microscopic analysis", "type": "functional, cell-based", "method_in_brief": "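PC3 cells were pretreated with the autophagy inhibitor (3-MA or E64d), then exposed to 1 μM test agent for 24 h. Morphology was imaged by phase-contrast microscopy, and viability was read by MTT at 570 nm. Comparison was against agent-only cells.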"}, "PC-3 [8]": {"test_system": "PC-3", "assay": "Induction of cell cycle arrest in human PC3 cells assessed as accumulation in G0/G1 phase at 1 uM after 24 hrs by […]propidium iodide based flow cytometric analysis (reference value: 43.5 to 62.5 %)", "type": "functional"}, "PC-3 [9]": {"test_system": "PC-3", "assay": "Growth inhibition of human PC3 cells at IC30 in presence of bortezomib by MTT assay", "type": "functional, cell-based", "method_in_brief": "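PC3 cells incubated with increasing concentrations of compound combined with a second agent (bortezomib or partner compound). Viability determined, combination index calculated: CI < 1 synergism, = 1 additive, > 1 antagonism.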"}, "PC-3 [10]": {"test_system": "PC-3", "assay": "Cytotoxicity in human PC3 cells assessed as reduction in cell viability after 24 hrs in presence of CHX by MTT assay", "type": "functional, cell-based", "method_in_brief": "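PC3 cells pretreated with 10 μM actinomycin D or 5 μM cycloheximide, then treated with compound for 24 h. Viability by MTT at 570 nm. Vacuolation imaged by phase-contrast microscopy.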"}, "PC-3 [11]": {"test_system": "PC-3", "assay": "Induction of autophagy in human PC3 cells assessed as conversion of LC3B1 to LC3B2 after 24 hrs by Western blot analysis", "type": "functional, cell-based", "method_in_brief": "as §1"}, "PC-3 [12]": {"test_system": "PC-3", "assay": "Induction of apoptosis in human PC3 cells assessed as PARP cleavage after 24 hrs by Western blot analysis", "type": "functional, cell-based", "method_in_brief": "as §1"}}, "note": "Activity calls are given as the source filed them. The rule behind the calls is not given here."}
{"smiles": "Cc1cc(C)cc(COc2cc3c(cc2OCc2cc(C)cc(C)c2)[C@@H]2C[C@H](O)C[C@@H](C)N2CC3)c1", "note": "(racemic)", "values": [{"measurement": "Activity", "setting": "PC-3 [1]", "result": "inactive"}, {"measurement": "Activity", "setting": "PC-3 [2]", "result": "Active"}, {"measurement": "Activity", "setting": "[3]", "result": "Active"}, {"measurement": "Activity", "setting": "PC-3 [4]", "result": 1, "unit": "%"}, {"measurement": "IC50", "setting": "DU-145", "result": 1960, "unit": "nM"}, {"measurement": "inhibition", "setting": "PC-3M", "result": "Active"}, {"measurement": "viability at 0.5 µM", "setting": "PC-3 [5]", "result": 95.3, "unit": "%"}, {"measurement": "viability at 1 µM", "setting": "PC-3 [6]", "result": 90, "unit": "%"}, {"measurement": "Activity", "setting": "PC-3 [7]", "result": "inactive"}, {"measurement": "Activity", "setting": "PC-3 [8]", "result": "65.1 - 78%"}, {"measurement": "growth inhibition (GI)", "setting": "PC-3 [9]", "result": "Active"}, {"measurement": "Activity", "setting": "PC-3 [10]", "result": "inactive"}, {"measurement": "Activity", "setting": "PC-3 [11]", "result": "Active"}, {"measurement": "Activity", "setting": "PC-3 [12]", "result": "Active"}]}
